Results taken from ChEMBL document CHEMBL3045435, “Synthesis and fungicidal activity of macrolactams and macrolactones with an oxime ether side chain” (J Agric Food Chem, 2007).
≈ marks a conversion by molar mass, not a printed value.

What was measured:
Format in all cases: functional, organism-based
Rhizoctonia solani [1] = test: Fungicidal activity against Rhizoctonia solani by mycelium growth rate test
Phytophthora capsici = test: Fungicidal activity against Phytophthora capsici assessed as growth inhibition
Fulvia fulva = test: Fungicidal activity against Passalora fulva Cooke (tomato leaf mold fungi) assessed as growth inhibition
Alternaria solani = test: Fungicidal activity against Alternaria solani assessed as growth inhibition
Pythium aphanidermatum = test: Fungicidal activity against Pythium aphanidermatum assessed as growth inhibition
[2] = test system: Fusarium oxysporum f. sp. vasinfectum; test: Fungicidal activity against cotton Fusarium oxysporum f. sp. vasinfectum (fusarium wilt fungi) assessed as growth inhibition
Colletotrichum lagenaria = test: Fungicidal activity against Colletotrichum lagenaria assessed as growth inhibition
Rhizoctonia solani [3] = test: Fungicidal activity against Rhizoctonia solani assessed as growth inhibition
Outline: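 Mycelium growth rate test on Rhizoctonia solani Kühn. Inhibition rate was measured at 100, 50, 25, 12.5 and 6.25 µg/mL. EC50 was estimated by logistic analysis. A commercial fungicide reference was run under the same conditions.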

Verticillium albo-atrum = test: Fungicidal activity against Vercicillium albo-atrum assessed as growth inhibition
[4] = test system: Botryosphaeria berengeriana; test: Fungicidal activity against Botryosphaeria berengeriana Nose (apple ring spot fungi) assessed as growth inhibition
Phomopsis asparagi = test: Fungicidal activity against Phomopsis asparagi assessed as growth inhibition
Botrytis cinerea = test: Fungicidal activity against Botryotinia fuckeliana assessed as growth inhibition
Phyllosticta = test: Fungicidal activity against Phyllospicpa physaleos Sacc (tomato southern blight fungi) assessed as growth inhibition
Alternaria kikuchiana = test: Fungicidal activity against Alternaria kikuchiana (pear black spot fungi) assessed as growth inhibition

Compound | EC50 (Rhizoctonia solani [1]) [µg/mL] | other results
CCCO/N=C1\CCCCCCCCCCC(=O)NCCC1 | 3.62 (≈ 11.7 µM) | –
CCCO/N=C1/CCCCCCCCCCC(=O)NCC1 | 22.1 (≈ 74.5 µM) | –
CCCON=C1CCCCCCCCCCC(=O)NCCC1 | – | EC50 (Phytophthora capsici): 57.8 µg/mL (≈ 186 µM); EC50 (Fulvia fulva): 53.1 µg/mL (≈ 171 µM); EC50 (Alternaria solani): 44.2 µg/mL (≈ 142 µM); EC50 (Pythium aphanidermatum): 33.3 µg/mL (≈ 107 µM); EC50 [2]: 29 µg/mL (≈ 93.4 µM); EC50 (Colletotrichum lagenaria): 23.9 µg/mL (≈ 77 µM); EC50 (Rhizoctonia solani [3]): 4.6 µg/mL (≈ 14.8 µM); EC50 (Verticillium albo-atrum): 19.3 µg/mL (≈ 62.2 µM); EC50 [4]: 13.8 µg/mL (≈ 44.4 µM); EC50 (Phomopsis asparagi): 12 µg/mL (≈ 38.6 µM); EC50 (Botrytis cinerea): 8.6 µg/mL (≈ 27.7 µM); EC50 (Phyllosticta): 1.9 µg/mL (≈ 6.12 µM); EC50 (Alternaria kikuchiana): 1.2 µg/mL (≈ 3.86 µM)
O=C1CCCCCCCCCC/C(=N/OCc2ccc(Cl)cc2)CCCN1 | 68.4 (≈ 174 µM) | –
O=C1CCCCCCCCCC/C(=N\OCc2ccc(Cl)cc2)CCCN1 | 164 (≈ 418 µM) | –
O=C1CCCCCCCCCC/C(=N/OCc2c(F)cccc2Cl)CCCN1 | 2.34 (≈ 5.69 µM) | –
O=C1CCCCCCCCCC/C(=N\OCc2c(F)cccc2Cl)CCCN1 | 6.21 (≈ 15.1 µM) | –
CCCON=C1CCCCCCCCCCC(=O)OCCC1 | 8.08 (≈ 25.9 µM) | –
C=CCON=C1CCCCCCCCCCC(=O)OCCC1 | 12.8 (≈ 41.2 µM) | –
CCCCON=C1CCCCCCCCCCC(=O)OCCC1 | 13.4 (≈ 41 µM) | –
CCCCCCCON=C1CCCCCCCCCCC(=O)OCCC1 | 9.68 (≈ 26.3 µM) | –
CCCCCCCCCCCCCCCCON=C1CCCCCCCCCCC(=O)OCCC1 | 40.4 (≈ 81.8 µM) | –
O=C1CCCCCCCCCCC(=NOCc2ccccc2)CCCO1 | 45.1 (≈ 126 µM) | –
O=C1CCCCCCCCCCC(=NOCc2ccc(Cl)cc2)CCCO1 | 19.6 (≈ 49.8 µM) | –
O=C1CCCCCCCCCCC(=NOCc2c(F)cccc2Cl)CCCO1 | 51.3 (≈ 124 µM) | –
O=C1CCCCCCCCCC/C(=N\OCc2cccnc2)CCN1 | 52.5 (≈ 152 µM) | –
CCO/N=C1\CCCCCCCCCCC(=O)NCCC1 | 22.7 (≈ 76.7 µM) | –
CCCO/N=C1/CCCCCCCCCCC(=O)NCCC1 | 13.1 (≈ 42.3 µM) | –
C=CCO/N=C1/CCCCCCCCCCC(=O)NCCC1 | 45.6 (≈ 148 µM) | –
C=CCO/N=C1\CCCCCCCCCCC(=O)NCCC1 | 15.9 (≈ 51.6 µM) | –

Compound | EC50 (Rhizoctonia solani [1]) [µg/mL] | other results
CCCCO/N=C1/CCCCCCCCCCC(=O)NCCC1 | 3.97 (≈ 12.2 µM) | –
CCCCO/N=C1\CCCCCCCCCCC(=O)NCCC1 | 2.34 (≈ 7.21 µM) | –
CCCCCCCO/N=C1/CCCCCCCCCCC(=O)NCCC1 | 19.2 (≈ 52.5 µM) | –
CCCCCCCO/N=C1\CCCCCCCCCCC(=O)NCCC1 | 27.9 (≈ 76.1 µM) | –
CCCCCCCCCCCCCCCCO/N=C1/CCCCCCCCCCC(=O)NCCC1 | 47.8 (≈ 96.9 µM) | –
CCCCCCCCCCCCCCCCO/N=C1\CCCCCCCCCCC(=O)NCCC1 | 51.5 (≈ 104 µM) | –
O=C1CCCCCCCCCC/C(=N/OCc2ccccc2)CCCN1 | 5.84 (≈ 16.3 µM) | –
O=C1CCCCCCCCCC/C(=N\OCc2ccccc2)CCCN1 | 8.28 (≈ 23.1 µM) | –
O=C1CCCCCCCCCC/C(=N\OCc2ccccc2)CCN1 | 7.24 (≈ 21 µM) | –
Cc1ccc(CO/N=C2/CCCCCCCCCCC(=O)NCC2)cc1 | 111 (≈ 310 µM) | –
Cc1ccc(CO/N=C2\CCCCCCCCCCC(=O)NCC2)cc1 | 50.5 (≈ 141 µM) | –
O=C1CCCCCCCCCC/C(=N/OCc2ccc(F)cc2)CCN1 | 74.9 (≈ 207 µM) | –
O=C1CCCCCCCCCC/C(=N\OCc2ccc(F)cc2)CCN1 | 12.1 (≈ 33.3 µM) | –
O=C1CCCCCCCCCC/C(=N/OCc2ccc(Cl)cc2)CCN1 | 97.2 (≈ 257 µM) | –
O=C1CCCCCCCCCC/C(=N\OCc2ccc(Cl)cc2)CCN1 | 84.8 (≈ 224 µM) | –
O=C1CCCCCCCCCC/C(=N/OCc2ccc([N+](=O)[O-])cc2)CCN1 | 49.3 (≈ 127 µM) | –
O=C1CCCCCCCCCC/C(=N\OCc2ccc([N+](=O)[O-])cc2)CCN1 | 166 (≈ 427 µM) | –
O=C1CCCCCCCCCC/C(=N/OCc2c(F)cccc2Cl)CCN1 | 1730 (≈ 4370 µM) | –
O=C1CCCCCCCCCC/C(=N\OCc2c(F)cccc2Cl)CCN1 | 43 (≈ 108 µM) | –
O=C1CCCCCCCCCC/C(=N/OCc2ccc(Cl)cc2Cl)CCN1 | 100 (≈ 242 µM) | –

Compound | EC50 (Rhizoctonia solani [1]) [µg/mL] | other results
O=C1CCCCCCCCCC/C(=N\OCc2ccc(Cl)cc2Cl)CCN1 | 106 (≈ 256 µM) | –
O=C1CCCCCCCCCC/C(=N/OCc2cccnc2)CCN1 | 56.4 (≈ 163 µM) | –
CCO/N=C1\CCCCCCCCCCC(=O)NCC1 | 25.8 (≈ 91.5 µM) | –
CCCO/N=C1\CCCCCCCCCCC(=O)NCC1 | 9.11 (≈ 30.7 µM) | –
C=CCO/N=C1/CCCCCCCCCCC(=O)NCC1 | 44 (≈ 150 µM) | –
C=CCO/N=C1\CCCCCCCCCCC(=O)NCC1 | 21.8 (≈ 73.9 µM) | –
CCCCO/N=C1/CCCCCCCCCCC(=O)NCC1 | 55.1 (≈ 177 µM) | –
CCCCO/N=C1\CCCCCCCCCCC(=O)NCC1 | 7.21 (≈ 23.2 µM) | –
CC(C)CO/N=C1/CCCCCCCCCCC(=O)NCC1 | 48.4 (≈ 156 µM) | –
CC(C)CO/N=C1\CCCCCCCCCCC(=O)NCC1 | 30.4 (≈ 97.8 µM) | –
CCCCCCCO/N=C1/CCCCCCCCCCC(=O)NCC1 | 209 (≈ 594 µM) | –
CCCCCCCO/N=C1\CCCCCCCCCCC(=O)NCC1 | 50.3 (≈ 143 µM) | –
CCCCCCCCCCCCCCO/N=C1/CCCCCCCCCCC(=O)NCC1 | 101 (≈ 224 µM) | –
CCCCCCCCCCCCCCO/N=C1\CCCCCCCCCCC(=O)NCC1 | 69.1 (≈ 153 µM) | –
CCCCCCCCCCCCCCCCO/N=C1/CCCCCCCCCCC(=O)NCC1 | 135 (≈ 282 µM) | –
CCCCCCCCCCCCCCCCO/N=C1\CCCCCCCCCCC(=O)NCC1 | 127 (≈ 266 µM) | –
O=C1CCCCCCCCCC/C(=N/OCc2ccccc2)CCN1 | 18.1 (≈ 52.7 µM) | –
CO/N=C1/CCCCCCCCCCC(=O)NCC1 | 51.3 (≈ 191 µM) | –
CO/N=C1\CCCCCCCCCCC(=O)NCC1 | 55.8 (≈ 208 µM) | –
COC(=O)Nc1nc2ccccc2[nH]1 [CARBENDAZIM] | 1.54 (≈ 8.05 µM) | –
